≈ marks a conversion by molar mass, not a printed value. Calls of active or inactive are those of the source. No cut-off for these calls is given here.
Legend:
[1] = AUC (0 to 8 hrs) in Sprague-Dawley rat at 3 mg/kg, po by LC/MS/MS analysis; type: ADME, organism-based; design: dose 3 mg/kg, time < 8 hr, route oral; conditions: in vivo
In short: (§1)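 Male Sprague-Dawley rats, 200-300 g, dosed iv (n = 2) or po (n = 3) as solutions in NMP/PG or PEG400/ETPGS vehicles. Blood was taken from a jugular vein catheter at 0.083 (iv only), 0.25, 0.5, 1, 2, 4, 6 and 8 h into EDTA tubes, and plasma was analysed by LC-MS/MS. Values are means ± SD.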

[2] = Oral bioavailability in Sprague-Dawley rat at 3 mg/kg by LC/MS/MS analysis; type: ADME, organism-based; conditions: in vivo; in short: as §1
[3] = Permeability across apical to basolateral side in human Caco2 cells; type: ADME, cell-based; conditions: Caco-2, read-out: permeability
In short: (§2)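 Caco-2 monolayer permeability was measured in the A-B and B-A directions, and the efflux ratio was taken as B-A/A-B.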

[4] = AUC (0 to 8 hrs) in Sprague-Dawley rat at 1mg/kg, iv by LC/MS/MS analysis; type: ADME, organism-based; design: time < 8 hr, dose 1 mg/kg, route intravenous; conditions: in vivo; in short: as §1
[5] = Half life in Sprague-Dawley rat at 1 mg/kg, iv by LC/MS/MS analysis; type: ADME, organism-based; conditions: in vivo; in short: as §1
[6] = Clearance in Sprague-Dawley rat at 1 mg/kg, iv by LC/MS/MS analysis; type: ADME, organism-based; conditions: in vivo; in short: as §1
[7] = Cmax in Sprague-Dawley rat at 3 mg/kg, po by LC/MS/MS analysis; type: ADME, organism-based; design: dose 3 mg/kg, route oral; conditions: in vivo; in short: as §1
[8] = target: T1, Diacylglycerol O-acyltransferase 1 (Mus musculus, UniProt Q9Z2A7); experiment: Inhibition of DGTA1 in mouse C2C12 cells assessed as inhibition of triglyceride formation after 2 hrs by LC/MS/MS analysis; type: cell-based
T1 sequence (Q9Z2A7 whole entry): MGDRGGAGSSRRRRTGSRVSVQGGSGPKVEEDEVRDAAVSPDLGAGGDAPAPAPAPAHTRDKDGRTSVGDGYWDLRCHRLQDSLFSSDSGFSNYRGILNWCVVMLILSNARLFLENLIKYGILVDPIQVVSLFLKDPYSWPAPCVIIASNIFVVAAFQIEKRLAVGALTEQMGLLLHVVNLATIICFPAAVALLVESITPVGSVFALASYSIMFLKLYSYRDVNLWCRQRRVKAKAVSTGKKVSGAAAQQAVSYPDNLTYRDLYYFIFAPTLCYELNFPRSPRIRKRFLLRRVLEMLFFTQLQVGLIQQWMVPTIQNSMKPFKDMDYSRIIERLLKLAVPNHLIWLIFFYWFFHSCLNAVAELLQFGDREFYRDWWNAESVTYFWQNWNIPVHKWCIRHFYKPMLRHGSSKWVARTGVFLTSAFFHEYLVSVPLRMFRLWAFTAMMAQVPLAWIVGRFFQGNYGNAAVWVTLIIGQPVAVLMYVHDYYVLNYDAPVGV
In short: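 C2C12 cells were seeded in DMEM with 5 mM glucose and 10% FBS for 18 h at 37 °C. Medium was then replaced with DMEM, 5 mM glucose and 250 µM oleate-BSA plus inhibitor (0.5% DMSO final) for 2 h at 37 °C. Cells were extracted with butanol containing tripalmitolein internal standard and triglyceride was read by LC-MS/MS. An 11-point, 3-fold dose response was run in quadruplicate.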

[9] = Volume of distribution at steady state in Sprague-Dawley rat at 1 mg/kg, iv by LC/MS/MS analysis; type: ADME, organism-based; conditions: in vivo, read-out: Vdss; in short: as §1
[10] = Tmax in Sprague-Dawley rat 3 mg/kg, po by LC/MS/MS analysis; type: ADME, organism-based; conditions: in vivo; in short: as §1
[11] = Permeability across basolateral to apical side in human Caco2 cells; type: ADME, cell-based; conditions: Caco-2, read-out: permeability; in short: as §2
[12] = Drug level in monkey hepatocytes treated with [3H]-3-(4-(6-(5-(4-Methoxyphenyl)-1,3,4-oxadiazol-2-yl)-1H-benzo[d]imidazol-2-yl)-3,5-dimethylphenyl)-2,2-dimethylpropanoic acid at 12.5 uM after 18 hrs; type: ADME, cell-based, Macaca mulatta, Hepatocyte; conditions: rhesus monkey
In short: (§3)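 [3H]-labelled compound (12.5 µM) was incubated for 18 h with rat, dog, monkey or human hepatocytes, and metabolites were profiled.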

[13] = Drug level in rat hepatocytes treated with [3H]-3-(4-(6-(5-(4-Methoxyphenyl)-1,3,4-oxadiazol-2-yl)-1H-benzo[d]imidazol-2-yl)-3,5-dimethylphenyl)-2,2-dimethylpropanoic acid at 12.5 uM after 18 hrs; type: ADME, cell-based, Hepatocyte; in short: as §3
[14] = Drug level in dog hepatocytes treated with [3H]-3-(4-(6-(5-(4-Methoxyphenyl)-1,3,4-oxadiazol-2-yl)-1H-benzo[d]imidazol-2-yl)-3,5-dimethylphenyl)-2,2-dimethylpropanoic acid at 12.5 uM after 18 hrs; type: ADME, cell-based, Canis lupus familiaris, Hepatocyte; in short: as §3
[15] = Drug level in human hepatocytes treated with [3H]-3-(4-(6-(5-(4-Methoxyphenyl)-1,3,4-oxadiazol-2-yl)-1H-benzo[d]imidazol-2-yl)-3,5-dimethylphenyl)-2,2-dimethylpropanoic acid at 12.5 uM after 18 hrs; type: ADME, cell-based, Hepatocyte; in short: as §3
[16] = Ratio of IC50 for DGTA1 in mouse C2C12 cells to IC50 for recombinant human His6-tagged DGAT1; type: cell-based
In short: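 Ratio of the C2C12 cellular IC50 to the enzymatic IC50. Enzyme assay: Sf9 membranes expressing human His6-DGAT1 with 50 µM diolein and 50 µM oleoyl-CoA in 50 mM HEPES pH 7.5, 5 mM MgCl2 and 10% ethanol, 30 min at room temperature. Triolein was read by LC-MS/MS, with a 10-point, 3-fold dose response run in duplicate.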

[17] = Solubility of the compound at pH 6.8 after 24 hrs; type: physicochemical; conditions: buffer
In short: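 Solubility was measured in pH 6.8 buffer after 24 h incubation.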

[18] = tested on: Homo sapiens; experiment: Antiobesity activity in high fat-fed human assessed as suppression of postprandial plasma triglyceride level compound administered as single oral dose; type: functional
In short: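 Randomized, double-blind, placebo-controlled single ascending dose study in overweight or obese healthy adults aged 18-55. Single oral doses of 5-600 mg (n = 8 per dose) or placebo (n = 12) were given. About 1 h after dosing, subjects ate a ~1000 kcal, 55% fat test meal, and plasma triglycerides were compared against an untreated baseline meal test monitored for 9 h.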

[19] = organism: Rattus norvegicus; experiment: Antiobesity activity in rat assessed as suppression of postprandial triglyceride levels; type: functional
[20] = tested on: Canis familiaris; experiment: Antiobesity activity in fasted Beagle dog assessed as postprandial triglyceride AUC in plasma at 1 mg/kg administered via oral gavage prior to 30 mins of […] measured after 4 hrs (reference value: 35400 +/- 8863 mg/dL.min); type: functional, organism-based; design: dose 1 mg/kg, time < 4 hr; conditions: Canis lupus familiaris
[21] = Oral bioavailability in Sprague-Dawley rat at 5 mg/kg by LC/MS/MS analysis; type: ADME, organism-based; conditions: in vivo; in short: as §1
[22] = Tmax in Sprague-Dawley rat 5 mg/kg, po by LC/MS/MS analysis; type: ADME, organism-based; conditions: in vivo; in short: as §1
[23] = Cmax in Sprague-Dawley rat at 5 mg/kg, po by LC/MS/MS analysis; type: ADME, organism-based; design: dose 5 mg/kg, route oral; conditions: in vivo; in short: as §1
[24] = AUC (0 to 8 hrs) in Sprague-Dawley rat at 5 mg/kg, po by LC/MS/MS analysis; type: ADME, organism-based; design: dose 5 mg/kg, time < 8 hr, route oral; conditions: in vivo; in short: as §1
[25] = Protein binding in dog plasma at 5 mg/kg, po after 24 hrs; type: ADME, organism-based, Canis lupus familiaris; conditions: read-out: PPB (converted)
[26] = AUC (0 to 24 hrs) in dog plasma at 5 mg/kg, po after 24 hrs; type: ADME, organism-based, Canis lupus familiaris; design: time < 24 hr, dose 5 mg/kg, route oral
[27] = Plasma concentration in high fat diet-fed dog at 5 mg/kg, po qd administered via gavage measured after twenty-ninth dose; type: ADME, organism-based, Canis lupus familiaris
[28] = tested on: Canis familiaris; experiment: Antiobesity activity in high fat diet-fed dog assessed as reduction in body weight gain at 5 mg/kg, po qd administered via gelatin capsule after 21 days relative to vehicle control; design: scale not given: the % may be the effect or the level left
[29] = Plasma concentration in high fat diet-fed dog at 5 mg/kg, po administered via gelatin capsule after 90 mins
[30] = tested on: Plasma; experiment: Unbound concentration in dog plasma at 5 mg/kg, po after 24 hrs; type: ADME, organism-based, Canis lupus familiaris; conditions: in vivo

COc1ccc(-c2nnc(-c3ccc4nc(-c5c(C)cc(CCC(=O)O)cc5C)[nH]c4c3)o2)cc1
AUC(0-t) at 8 h [1]: 0.103 µM·h | bioavailability [2]: 2% | Papp A→B [3]: 1.4 ×10⁻⁶ cm/s | AUC(0-t) at 8 h [4]: 1.69 µM·h | half-life [5]: 96 min | clearance [6]: 21 mL/min/kg | Cmax [7]: 40 nM | IC50 [8]: 181 nM | Vd [9]: 0.7 L/kg | Tmax [10]: 30 min | Papp B→A [11]: 9.2 ×10⁻⁶ cm/s

Cc1cc(CC(C)(C)C(=O)O)cc(C)c1-c1nc2ccc(-c3nnc(-c4ccc(O)cc4)o3)cc2[nH]1
Drug metabolism [12]: Metabolite_Detected | Drug metabolism [13]: Metabolite_Detected | Drug metabolism [14]: Metabolite_Detected | Drug metabolism [15]: Metabolite_Detected

Cc1cc(CCC(=O)O)cc(C)c1-c1nc2ccc(C(=O)Nc3ccc(C(C)(C)C)cc3)cc2[nH]1
Ratio IC50 [16]: 10

Cc1cc(CC(C)(C)C(=O)O)cc(C)c1-c1nc2ccc(C(=O)Nc3ccc4ccccc4n3)cc2[nH]1
AUC(0-t) at 8 h [1]: 4.23 µM·h | bioavailability [2]: 23% | Papp A→B [3]: 3.5 ×10⁻⁶ cm/s | AUC(0-t) at 8 h [4]: 6.11 µM·h | half-life [5]: 48 min | clearance [6]: 5.5 mL/min/kg | Cmax [7]: 1720 nM | IC50 [8]: 954 nM | solubility at 24 h [17]: 8 µM (≈ 3.94 µg/mL) | Vd [9]: 0.4 L/kg | Tmax [10]: 30 min | Papp B→A [11]: 12.4 ×10⁻⁶ cm/s

COc1ccc(-c2nnc(-c3ccc4nc(-c5c(C)cc(CC(C)(C)C(=O)O)cc5C)[nH]c4c3)o2)cc1
Activity [18]: Dose-dependent effect | Ratio IC50 [16]: 9 | Activity [19]: Active | AUC [20]: 308000 ng·h/mL

Cc1cc(CCC(=O)O)cc(C)c1-c1nc2ccc(C(=O)Nc3ccc4ccccc4n3)cc2[nH]1
bioavailability [21]: 2% | Tmax [22]: 24 min | Cmax [23]: 333 nM | Papp A→B [3]: 1.4 ×10⁻⁶ cm/s | AUC(0-t) at 8 h [4]: 5.23 µM·h | AUC(0-t) at 8 h [24]: 0.405 µM·h | half-life [5]: 102 min | clearance [6]: 6.9 mL/min/kg | IC50 [8]: 913 nM | Vd [9]: 0.4 L/kg | Papp B→A [11]: 14.1 ×10⁻⁶ cm/s

COc1ccc(-c2nnc(-c3ccc4nc(-c5c(C)cc(CC(C)(C)C(=O)O[C@@H]6O[C@H](C(=O)O)[C@@H](O)[C@H](O)[C@H]6O)cc5C)[nH]c4c3)o2)cc1
Drug metabolism [12]: Metabolite_Detected | Drug metabolism [13]: Metabolite_Detected | Drug metabolism [14]: Metabolite_Detected | Drug metabolism [15]: Metabolite_Detected

COc1ccc(-c2nnc(-c3ccc4nc(-c5c(C)cc(CC(C)(C)C(=O)O)cc5C)[nH]c4c3)o2)cc1.[Na+]
fraction unbound at 24 h [25]: 0.009 | AUC(0-t) at 24 h [26]: 5.27 µM·h | concentration at 29 days [27]: 930 nM | Activity [28]: 11% | concentration at 1.5 h [29]: 738 nM | Cp(f) [30]: 2 nM
